This note sets out measurements from ChEMBL document CHEMBL1138362, “Dihydro-alkylthio-benzyl-oxopyrimidines as inhibitors of reverse transcriptase: synthesis and rationalization of the biological data on both wild-type enzyme and relevant clinical mutants” (J Med Chem, 2007).

The test system of assay [1] is Human immunodeficiency virus 1. Kind of assay: Antiviral activity against HIV1 with reverse transcriptase IRLL98 mutation in MT4 cells after 5 days by MTT method relative to wild type NL4-3. The format is functional. (In general: Formazan colour is commonly taken as a measure of viable cells.)
Assay [2] deals with Human immunodeficiency virus 1. Kind of assay: Antiviral activity against HIV1 with reverse transcriptase Y188L mutation in MT4 cells after 5 days by MTT method. The format is functional, organism-based. The conditions noted are these: Human immunodeficiency virus 1, MT4, 120 h. Put shortly:
(§1)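 MT-4 cells from the NIH AIDS Reagent Program were infected with mutant HIV-1 (K103N or Y188L, from the MRC Centralised Facility) in the presence of graded drug concentrations. Mock-infected cells were used for cytotoxicity. Viable cells were counted by MTT colorimetry at day 5 post-infection.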

Assay [3] has as its system Human immunodeficiency virus 1 [K103N]. Kind of assay: Antiviral activity against HIV1 reverse transcriptase K103N mutant.
Assay [4] concerns Human immunodeficiency virus type 1 reverse transcriptase (Human immunodeficiency virus 1), Q72547 [Y181I]. Kind of assay: Antiviral activity against HIV1 reverse transcriptase Y181I mutant.
The test system of assay [5] is Human immunodeficiency virus 1. Kind of assay: Antiviral activity against HIV1 with reverse transcriptase Y181C mutation in MT4 cells after 5 days by MTT method. The format is functional, organism-based. Particulars: Human immunodeficiency virus 1, MT4, 120 h.
The test system of assay [6] is Human immunodeficiency virus 1. Kind of assay: Antiviral activity against wild type HIV1 NL4-3 in MT4 cells after 5 days by MTT method. The format is functional, organism-based. The conditions noted are these: Human immunodeficiency virus 1, NL4-3, MT4, 120 h. The procedure, abridged: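 MT-4 lymphoid cells, infected with HIV-1 or mock-infected (for cytotoxicity), held with a range of drug concentrations; viable cells scored at day 5 post-infection by tetrazolium (MTT) colorimetry.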

In assay [7] the test system is Human immunodeficiency virus 1. Kind of assay: Antiviral activity against HIV1 with reverse transcriptase K103N mutation in MT4 cells after 5 days by MTT method. The format is functional, organism-based. The conditions noted are these: Human immunodeficiency virus 1, MT4, 120 h. The procedure, abridged: as §1
Assay [8] addresses Human immunodeficiency virus type 1 reverse transcriptase (Human immunodeficiency virus 1) (UniProt Q72547). Kind of assay: Antiviral activity against wild type HIV1 reverse transcriptase.

Usually EC50 stands for the concentration giving half of the maximal effect. Lower therefore signals a more potent agent.

In assay [1], `Cc1ccnc2c1NC(=O)c1cccnc1N2C1CC1` [NEVIRAPINE] showed a Fold change of 144.
For `O=C1Nc2ccc(Cl)cc2C(C#CC2CC2)(C(F)(F)F)O1` (single isomer, unassigned) [EFAVIRENZ], in assay [1], the Fold change came to 300.
Regarding `CCc1c(Cc2c(Cl)cccc2Cl)nc(SCc2ccc(OC)cc2)[nH]c1=O`, the EC50 in assay [2] was over 57.5 µM; in assay [5], 0.83 µM; in assay [6], 2.2 nM; in assay [7] it was 6.99 µM. In addition, the values for the ID50 in assay [3], in assay [4] and in assay [8] were 7.6 µM, over 20 µM and 0.032 µM, respectively.
Turning to `Cc1c(C(C)c2c(F)cccc2F)nc(SCc2ccc(C#N)cc2)[nH]c1=O` (centres undefined), the EC50 turned out to be 0.68 µM in assay [2], 1.55 µM in assay [5], 7.8 nM in assay [6] and 0.73 µM in assay [7]. Further, the ID50 in assay [3] was 0.7 µM; in assay [4] it was over 20 µM; in assay [8], 0.01 µM.
For the compound `Cc1c(C(C)c2c(F)cccc2F)nc(SCc2ccc([N+](=O)[O-])cc2)[nH]c1=O` (centres undefined), the EC50 in assay [2] was 0.22 µM; in assay [5], 0.44 µM; in assay [6] it was 3.3 nM; in assay [7] it was 0.66 µM. Moreover, the figures for the ID50 in assay [3], in assay [4] and in assay [8] were 0.6 µM, over 20 µM and 0.03 µM, respectively.
Turning to `COc1ccc(/C=C/Sc2nc(C(C)c3c(Cl)cccc3Cl)c(C)c(=O)[nH]2)cc1` (centres undefined), the EC50 in assay [2] was over 55.9 µM; in assay [5], over 55.9 µM; in assay [6], 16200 nM; in assay [7] it was over 55.9 µM. The ID50 in assay [3] is over 20 µM; in assay [4], over 20 µM; in assay [8] it was 0.02 µM.
As to `CCc1c(Cc2c(Cl)cccc2Cl)nc(SCc2ccc([N+](=O)[O-])cc2)[nH]c1=O`, the EC50 in assay [2] is over 55.6 µM; in assay [5], 1.58 µM; in assay [6], 66.6 nM; in assay [7], over 55.6 µM. Moreover, the ID50 was over 20 µM in assay [3], over 20 µM in assay [4] and 0.075 µM in assay [8].
On to `CCc1c(Cc2c(F)cccc2F)nc(SCc2ccc(OC)cc2)[nH]c1=O`, for which the EC50 in assay [2] was over 62.2 µM; in assay [5] it was 1.45 µM; in assay [6], 12 nM; in assay [7], 10.3 µM. In addition, the ID50 is over 20 µM in assay [3], over 20 µM in assay [4] and 0.03 µM in assay [8].
Regarding `CCc1c(C(C)c2c(F)cccc2F)nc(SC/C=C/c2ccc([N+](=O)[O-])cc2)[nH]c1=O` (centres undefined), the EC50 in assay [2] was 1.94 µM; in assay [5], over 5.75 µM; in assay [6], 0.4 nM; in assay [7], over 5.75 µM. Also, the values for the ID50 in assay [3], in assay [4] and in assay [8] were over 20 µM, over 20 µM and 0.009 µM, respectively.
In the case of `CCCCc1ccc(CSc2nc(Cc3ccc(C#N)cc3)c(C)c(=O)[nH]2)cc1`, the EC50 in assay [2] was over 79.9 µM; in assay [5], over 79.9 µM; in assay [6] it was 4570 nM; in assay [7], over 79.9 µM. The ID50 in assay [3], in assay [4] and in assay [8] was over 20 µM throughout.
With `CCc1c(Cc2c(Cl)cccc2Cl)nc(SC/C=C/c2ccc([N+](=O)[O-])cc2)[nH]c1=O`, the EC50 is over 32.1 µM in assay [2], 4.2 µM in assay [5], 610 nM in assay [6] and over 32.1 µM in assay [7]. For the same compound, the ID50 in assay [3] was over 20 µM; in assay [4], over 20 µM; in assay [8], 2.5 µM.
Take `CCOc1ccc(CSc2nc(Cc3c(F)cccc3F)c(C)c(=O)[nH]2)cc1`: the EC50 in assay [2] was over 62.2 µM; in assay [5], 1.19 µM; in assay [6], 370 nM; in assay [7], over 62.2 µM. Also, the ID50 in assay [3] is over 20 µM; in assay [4] it was over 20 µM; in assay [8], 0.8 µM.
Regarding `COc1ccc(CSc2nc(Cc3ccc(C#N)cc3)c(C)c(=O)[nH]2)cc1`, the concentration giving a half-maximal response (EC50) in assay [2] is over 66.3 µM; in assay [5], over 66.3 µM; in assay [6], 20300 nM; in assay [7], over 66.3 µM. The ID50 in assay [3], in assay [4] and in assay [8] was over 20 µM in each case.
For `COc1ccc(COCCSc2nc(Cc3c(F)cccc3F)c(C)c(=O)[nH]2)cc1`, the EC50 in assay [2] is over 55.9 µM; in assay [5], over 55.9 µM; in assay [6], 1200 nM; in assay [7], over 55.9 µM. In addition, the ID50 was over 20 µM in assay [3], over 20 µM in assay [4] and 0.197 µM in assay [8].
Turning to `COc1ccc(CSc2nc(C(C)c3c(F)cccc3F)c(C)c(=O)[nH]2)cc1` (centres undefined), the EC50 in assay [2] was 0.95 µM; in assay [5], 0.3 µM; in assay [6], 0.025 nM; in assay [7], 0.55 µM. The ID50 in assay [3] was 45 µM; in assay [4] it was over 20 µM; in assay [8] it was 0.003 µM.
For the compound `Cc1c(Cc2ccc(C#N)cc2)nc(SCc2ccc([N+](=O)[O-])cc2)[nH]c1=O`, the EC50 in assay [2] was over 26.4 µM; in assay [5], over 26.4 µM; in assay [6], over 26400 nM; in assay [7], over 26.4 µM. Further, the ID50 in assay [3], in assay [4] and in assay [8] was over 20 µM in each case.
`Cc1c(Cc2c(F)cccc2F)nc(SCC(=O)c2ccc(Cl)cc2)[nH]c1=O`: the EC50 in assay [2] was over 59.5 µM; in assay [5], 3.69 µM; in assay [6], 3760 nM; in assay [7], over 59.5 µM. In addition, the ID50 in assay [3] was over 20 µM; in assay [4] it was over 20 µM; in assay [8], 7.5 µM.
Take `COc1ccc(COCCSc2nc(Cc3c(Cl)cccc3Cl)c(C)c(=O)[nH]2)cc1`: the EC50 in assay [2] is 1.72 µM; in assay [5], 3.01 µM; in assay [6], 21 nM; in assay [7] it was 3.44 µM. Further, the ID50 in assay [3] is 56 µM; in assay [4], over 20 µM; in assay [8] it was 0.063 µM.
With `Cc1c(Cc2c(Cl)cccc2Cl)nc(SC/C=C/c2ccc([N+](=O)[O-])cc2)[nH]c1=O`, the EC50 in assay [2] was over 10.8 µM; in assay [5] it was over 10.8 µM; in assay [6], over 10800 nM; in assay [7], over 10.8 µM. Also, the ID50 in assay [3] was over 20 µM; in assay [4] it was over 20 µM; in assay [8] it was 3.81 µM.
Take `Cc1c(Cc2ccc(C#N)cc2)nc(SCC(=O)c2ccccc2)[nH]c1=O`: the EC50 in assay [2] was over 67.2 µM; in assay [5] it was over 67.2 µM; in assay [6], over 67200 nM; in assay [7], over 67.2 µM. Besides, the ID50 in assay [3], in assay [4] and in assay [8] was over 20 µM in each case.
On to `CCc1c(C(C)c2c(F)cccc2F)nc(SC/C=C/c2ccc(OC)cc2)[nH]c1=O` (centres undefined), for which the EC50 was determined as 0.63 µM in assay [2], 0.7 µM in assay [5], 0.2 nM in assay [6] and 1.02 µM in assay [7]. Besides, the ID50 in assay [3] is 0.4 µM; in assay [4], over 20 µM; in assay [8] it was 0.016 µM.
With `COc1ccc(C#CCSc2nc(C(C)c3c(Cl)cccc3Cl)c(C)c(=O)[nH]2)cc1` (centres undefined), the EC50 in assay [2] was 24.8 µM; in assay [5], 33.5 µM; in assay [6], 500 nM; in assay [7], over 54.5 µM. In addition, the ID50 was over 20 µM in assay [3], over 20 µM in assay [4] and 0.005 µM in assay [8].
Regarding `COc1ccc(/C=C/CSc2nc(Cc3c(Cl)cccc3Cl)c(C)c(=O)[nH]2)cc1`, the EC50 in assay [2] was over 0.96 µM; in assay [5], over 0.96 µM; in assay [6] it was 15 nM; in assay [7], over 0.96 µM. Besides, the ID50 in assay [3] is 9 µM; in assay [4], over 20 µM; in assay [8], 0.007 µM.
For the compound `CCC(c1nc(SCc2ccc(OC)cc2)[nH]c(=O)c1C)c1c(F)cccc1F` (centres undefined), the EC50 in assay [2] amounted to 1.46 µM; in assay [5], 5.02 µM; in assay [6], 1.9 nM; in assay [7] it was 6.13 µM. Also, the figures for the ID50 in assay [3], in assay [4] and in assay [8] were over 20 µM, over 20 µM and 0.047 µM, respectively.
For the compound `CCc1c(Cc2c(Cl)cccc2Cl)nc(SCCc2ccc(OC)cc2)[nH]c1=O`, the EC50 is over 11.1 µM in assay [2], 3.85 µM in assay [5], 1.3 nM in assay [6] and 6.81 µM in assay [7]. Also, the ID50 was over 20 µM in assay [3], over 20 µM in assay [4] and 0.07 µM in assay [8].
Take `Cc1c(Cc2c(Cl)cccc2Cl)nc(SC/C=C/c2ccc(N(C)C)cc2)[nH]c1=O`: the EC50 is over 54.4 µM in assay [2], over 54.4 µM in assay [5], over 54400 nM in assay [6] and over 54.4 µM in assay [7]. Besides, the figures for the ID50 in assay [3], in assay [4] and in assay [8] were over 20 µM, over 20 µM and 0.778 µM, respectively.
Regarding `Cc1c(Cc2c(F)cccc2F)nc(SC/C=C/c2ccc([N+](=O)[O-])cc2)[nH]c1=O`, the EC50 in assay [2] is over 11.7 µM; in assay [5], over 11.7 µM; in assay [6], 260 nM; in assay [7], over 11.7 µM. Also, the ID50 in assay [3] was over 20 µM; in assay [4], over 20 µM; in assay [8], 11.9 µM.
As to `COc1ccc(CCSc2nc(C(C)c3c(Cl)cccc3Cl)c(C)c(=O)[nH]2)cc1` (centres undefined), the EC50 in assay [2] came to 8.17 µM; in assay [5] it was 3.76 µM; in assay [6], 0.2 nM; in assay [7], 6.57 µM. The results for the ID50 in assay [3], in assay [4] and in assay [8] were over 20 µM, over 20 µM and 0.593 µM, respectively.
